Series [1] deals with orthotopic human HCC xenograft tumors (SK-Hep1). Kind of series: In vivo photoacoustic imaging of orthotopic human HCC xenograft tumors. Further details: species or system mouse. As to conditions: intravenous, peptide 300 μM in 200 μL PBS; ICG 2.46 mg/kg; λex = 774 nm. In a few lines: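 Mice were female athymic nude mice bearing orthotopic SK-Hep1 tumors, which were first established subcutaneously in the flank. IRDye800-labeled target or control peptide was given i.v. in 200 µL PBS. Blocking groups got unlabeled peptide injected beforehand, and ICG 2.46 mg/kg i.v. served as comparator. 3D photoacoustic images (excitation 774 nm) were taken before and at 0.5, 1, 1.5, 1.75, 2, 4 and 24 h. Intensity came from 2D maximum-intensity projections, with pre-injection images as background, and was expressed as tumor/background ratio.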
For orientation: Xenograft models place foreign cells or tissue in a host animal.

For series [2] the test system is unchanged. Type of series: in vivo, mouse. As to conditions: 1.75 h post-injection, mean±SD, n = 8 mice per group; λex = 785 nm. In a few lines: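 Tumors were orthotopic SK-Hep1 xenografts in female athymic nude mice; the cells were first grown subcutaneously in the hind flank. Mice received IRDye800-labeled target or control peptide i.v. Other groups were pre-blocked with unlabeled peptide or given ICG. Paired white-light and fluorescence laparoscopic images were taken at 1.75 h post-injection. Ultrasound and MR confirmed tumor location.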

SMILES strings stand for the structures.

Consider 1 compound from article PMC9035732 (Photoacoustics, 2022).

With `CC1(C)C(/C=C/C=C/C=C/C=C2\N(CCCCS(=O)(=O)O)c3ccc4ccccc4c3C2(C)C)=[N+](CCCCS(=O)(=O)[O-])c2ccc3ccccc3c21` [ICG, Indocyanine green], in series [1], the “time of peak photoacoustic intensity in tumor post-injection” value is “not observed within 24 h”. Moreover, the “mean T/B ratio, laparoscopic fluorescence imaging” value in series [2] was found to be 0.87 ± 0.2.
